The text below walks through data of ChEMBL document CHEMBL4673258, “Discovery of IPN60090, a Clinical Stage Selective Glutaminase-1 (GLS-1) Inhibitor with Excellent Pharmacokinetic and Physicochemical Properties” (J Med Chem, 2020).

The conditions of series [1]: rat, microsomes, 0.75 h, 1 µM.
A short description of series [2]: Half life in Sprague-Dawley rat at 0.3 mg/kg, iv by LC-MS/MS analysis. The format is ADME, organism-based. The conditions noted are these: in vivo. The method, boiled down: (§1)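 Bis-hydrochloride salt given to male Sprague-Dawley rats (200–300 g) or male beagle dogs (7–10 kg), fasted overnight and fed 4 h postdose. IV dose 0.3 mg/kg (rat dorsal foot vein, dog cephalic vein) or PO gavage 3 mg/kg.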

Series [3] can be described thus: Cmax in Beagle dog at 3 mg/kg, po administered via gavage by LC-MS/MS analysis. Format: ADME, organism-based, Canis lupus familiaris. Further details: route oral, dose 3 mg/kg. Conditions: in vivo. A digest of the protocol:
(§2)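 Male beagle dogs (7–10 kg), fasted overnight and fed 4 h postdose, received the bis-hydrochloride salt at 3 mpk by oral gavage. Plasma concentrations by LC-MS/MS; Cmax and AUClast from the oral dose.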

The nature of series [4]: Cmax in Sprague-Dawley rat at 3 mg/kg, po administered via gavage by LC-MS/MS analysis. The format is ADME, organism-based. Further details: route oral, dose 3 mg/kg. The conditions noted are these: in vivo. A digest of the protocol: (§3)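 Male Sprague-Dawley rats (200–300 g), fasted overnight and fed 4 h postdose, given the bis-hydrochloride salt at 3 mpk by oral gavage. Tail-vein blood into K2EDTA taken predose and at 0.083–24 h (0.083, 0.25, 0.5, 1, 2, 4, 8, 24 h). Plasma analysed by LC-MS/MS; Cmax and AUClast derived from the oral dose.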

The nature of series [5]: Half life in Beagle dog at 0.3 mg/kg, iv by LC-MS/MS analysis. Conditions: in vivo, 0.3 mg/kg. The format is ADME, organism-based, Canis lupus familiaris. A digest of the protocol: as §1
The nature of series [6]: Volume of distribution at steady state in Sprague-Dawley rat at 0.3 mg/kg, iv by LC-MS/MS analysis. The format is ADME, organism-based. Conditions: in vivo. A digest of the protocol: as §1
Series [7] in a line: AUClast in Sprague-Dawley rat at 3 mg/kg, po administered via gavage by LC-MS/MS analysis. Further details: route oral, time 0 - last, dose 3 mg/kg. Format: ADME, organism-based. The conditions noted are these: in vivo. A digest of the protocol: as §3
Series [8] can be described thus: Permeability across apical to basolateral side in human Caco-2 cells at 10 uM measured after 90 mins by LC-MS/MS analysis. The format is ADME, cell-based. A digest of the protocol:
(§4)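 Caco-2 monolayers grown 21–28 days on polycarbonate filter inserts, with TEER and Lucifer Yellow checked before and after. Compound at 10 μM in HBSS with 25 mM HEPES, pH 7.4. Run A→B and B→A at 37 °C for 90 min. Receiver and donor samples quantified by LC-MS/MS.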
In general terms: Passage across Caco-2 layers is used to estimate intestinal permeability.

A short description of series [9]: Oral bioavailability in Beagle dog at 3 mg/kg administered via gavage by LC-MS/MS analysis. The format is ADME, organism-based, Canis lupus familiaris. The conditions noted are these: in vivo. The method, boiled down:
as §1

Series [10] is described as follows: AUClast in Beagle dog at 3 mg/kg, po administered via gavage by LC-MS/MS analysis. Format: ADME, organism-based, Canis lupus familiaris. Further details: time 0 - last, route oral, dose 3 mg/kg. The conditions noted are these: in vivo. The method, boiled down:
as §2

The nature of series [11]: Permeability across basolateral to apical side in human Caco-2 cells at 10 uM measured after 90 mins by LC-MS/MS analysis. The format is ADME, cell-based. The method, boiled down:
as §4

Series [12] in a line: Intrinsic clearance in dog hepatocytes […] at 2 uM measured after 15 to 120 mins by LC-MS analysis. Conditions: time 15-120 min. Format: ADME, cell-based, Canis lupus familiaris, Hepatocyte. A digest of the protocol: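 Hepatocytes at 2×10^6 viable cells/mL, mixed with an equal volume of 2 μM compound in KHB buffer. Incubated at 37 °C and quenched with ACN at 0, 15, 30, 60 and 120 min. Analysed by LC/MS, with percent remaining from peak area ratio to internal standard against 0 min. Half-life from a single-phase exponential fit.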

A short description of series [13]: Oral bioavailability in Sprague-Dawley rat at 3 mg/kg administered via gavage by LC-MS/MS analysis. Format: ADME, organism-based. The conditions noted are these: in vivo. A digest of the protocol:
as §1

Series [14] can be described thus: Volume of distribution at steady state in Beagle dog at 0.3 mg/kg, iv by LC-MS/MS analysis. Format: ADME, organism-based, Canis lupus familiaris. Conditions: in vivo, 0.3 mg/kg. A digest of the protocol:
as §1

For the molecule `O=C(Cc1cccc(OC(F)(F)F)c1)Nc1ccc(CCCCn2cc(C(=O)NCc3ccccn3)nn2)nn1`, the CLH in series [1] turned out to be 162 mL/min.

One may read the Cmax as the highest concentration seen after dosing. The term Vdss denotes the apparent volume that relates the amount in the body to the concentration in plasma or blood. Higher therefore signals extensive tissue distribution. As to `CNC(=O)c1cn(C[C@H](F)CCc2ccc(NC(=O)Cc3cc(C(F)(F)F)cc(C)n3)nn2)nn1`, the results for the t1/2 in series [2] and in [5] were 3.3 h and 2.6 h, respectively. For the same molecule, the Cmax in series [3] worked out at 4.5 µM; in series [4] it was 4.4 µM. For the same molecule, the Vdss in [6] and in series [14] was 0.2 L/kg each time. Besides, the AUClast stood at 24 µM·h in [7] and 23 µM·h in series [10]. Also, the results for the permeability in series [8] and in series [11] were 7.7 10^-6 cm/s and 25 10^-6 cm/s, respectively. In addition, the F in series [9] was determined as 21%; in [13], 28%. The molecule further showed a CLint in series [12] of 9 mL/min/kg.

Regarding `CNC(=O)c1cn(C[C@H](F)CCc2ccc(NC(=O)Cc3cc(OC4CC(F)(F)C4)ccn3)nn2)nn1`, the permeability in [8] was 1.8 10^-6 cm/s; in series [11], 20 10^-6 cm/s. For the same molecule, the CLint in series [12] stood at 4 mL/min/kg.

Take `CNC(=O)c1cn(C[C@H](F)CCc2ccc(NC(=O)Cc3cc(-c4cccc(OC(F)(F)F)c4)ccn3)nn2)nn1`: the values for the permeability in [8] and in [11] were 5.8 10^-6 cm/s and 21 10^-6 cm/s, respectively. This molecule had a CLint in series [12] of 12 mL/min/kg.

Molecule `O=C(Cc1cccc(OC(F)(F)F)c1)Nc1ccc(CCCCc2nnc(NC(=O)Cc3ccccn3)s2)nn1` returned a CLH in [1] of 203 mL/min.

For the molecule `O=C(Cc1ccccc1)Nc1ccc(CCCCn2cc(C(=O)NCc3ccccc3)nn2)nn1`, in series [1], the CLH was found to be 128 mL/min.
